{"source": "ChEMBL document CHEMBL4229410", "about": "“Facile construction of fused benzimidazole-isoquinolinones that induce cell-cycle arrest and apoptosis in colorectal cancer cells” (Bioorg Med Chem, 2018)", "key": {"SW-620": {"test_system": "SW-620", "experiment": "Down regulation of cyclin-B1 expression in human SW620 cells after 48 hrs by Western blot analysis", "assay_type": "functional, cell-based", "procedure,_shortened": "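HT29 or SW620 cells were treated at 0, 25, 50 and 75 μM for 48 h and lysed in RIPA with protease and phosphatase inhibitors. Protein was quantified by BCA. 50 μg lysate was run on 8–15% SDS-PAGE and transferred to PVDF. Blocking was 5% BSA/TBST for 2 h; primary antibodies were applied overnight at 4 °C, then HRP secondary 1 h at room temperature.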"}, "HT-29 [1]": {"test_system": "HT-29", "experiment": "Induction of apoptosis in human HT-29 cells assessed as live cells at 75 uM after 48 hrs by Annexin-V-FITC/propidium iodide staining based flow cytometry (reference value: 93.2%)", "assay_type": "functional"}, "HT-29 [2]": {"test_system": "HT-29", "experiment": "Inhibition of PI3K in human HT-29 cells assessed as reduction in AKT phosphorylation at S473 residue up to 75 uM after 48 hrs by Western blot analysis", "assay_type": "cell-based"}, "Homo sapiens": {"organism": "Homo sapiens", "experiment": "Inhibition of PI3K in human SW620 cells assessed as reduction in AKT phosphorylation at S473 residue up to 75 uM after 48 hrs by Western blot analysis", "assay_type": "cell-based"}, "[3]": {"biological_target": "ALK tyrosine kinase receptor (Homo sapiens, UniProt Q9UM73)", "experiment": "Inhibition of human ALK (I1088 to E1409 residues) expressed in mammalian expression system assessed as residual activity at 5 uM by KINOMEscan assay relative to control"}, "[4]": {"biological_target": "Serine/threonine-protein kinase DCLK1 (Homo sapiens) (UniProt O15075)", "experiment": "Inhibition of partial length human DCAMKL1 (L270 to A662 residues) expressed in mammalian expression system assessed as residual activity at 5 uM by KINOMEscan assay relative to control"}, "[5]": {"biological_target": "Epidermal growth factor receptor (Homo sapiens, UniProt P00533)", "experiment": "Inhibition of partial length human EGFR (R669 to V1011 residues) expressed in bacterial expression system assessed as residual activity at 5 uM by KINOMEscan assay relative to control"}, "[6]": {"biological_target": "Receptor tyrosine-protein kinase erbB-2 (Homo sapiens, UniProt P04626)", "experiment": "Inhibition of human ERBB2 (K646 to V1225 residues) expressed in mammalian expression system assessed as residual activity at 5 uM by KINOMEscan assay relative to control"}, "[7]": {"biological_target": "Receptor tyrosine-protein kinase erbB-4 (Homo sapiens, UniProt Q15303)", "experiment": "Inhibition of human ERBB4 (L690 to K994 residues) expressed in bacterial expression system assessed as residual activity at 5 uM by KINOMEscan assay relative to control"}, "[8]": {"biological_target": "Receptor-type tyrosine-protein kinase FLT3 (Homo sapiens) (UniProt P36888)", "experiment": "Inhibition of human FLT3 (V592 to Y969 residues) expressed in bacterial expression system assessed as residual activity at 5 uM by KINOMEscan assay relative to control"}, "[9]": {"biological_target": "Glycogen synthase kinase-3 beta (Homo sapiens, UniProt P49841)", "experiment": "Inhibition of full length human GSK3B (M1 to T433 residues) expressed in mammalian expression system assessed as residual activity at 5 uM by KINOMEscan assay relative to control"}, "[10]": {"biological_target": "Mitogen-activated protein kinase 10 (Homo sapiens, UniProt P53779)", "experiment": "Inhibition of human JNK3 (V28 to Q422 residues) expressed in mammalian expression system assessed as residual activity at 5 uM by KINOMEscan assay relative to control"}, "[11]": {"biological_target": "Serine/threonine-protein kinase STK11 (Homo sapiens) (UniProt Q15831)", "experiment": "Inhibition of full length human LKB1 (M1 to Q433 residues) expressed in bacterial expression system assessed as residual activity at 5 uM by KINOMEscan assay relative to control"}, "[12]": {"biological_target": "Mitogen-activated protein kinase kinase kinase 4 (Homo sapiens, UniProt Q9Y6R4)", "experiment": "Inhibition of human MAP3K4 (G1319 to E1608 residues) expressed in bacterial expression system assessed as residual activity at 5 uM by KINOMEscan assay relative to control"}, "[13]": {"biological_target": "Serine/threonine-protein kinase PAK 4 (Homo sapiens, UniProt O96013)", "experiment": "Inhibition of partial length human PAK4 (Q144 to R438 residues) expressed in bacterial expression system assessed as residual activity at 5 uM by KINOMEscan assay relative to control"}, "[14]": {"biological_target": "3-phosphoinositide-dependent protein kinase 1 (Homo sapiens) (UniProt O15530)", "experiment": "Inhibition of full length human PDPK1 (M1 to Q556 residues) expressed in bacterial expression system assessed as residual activity at 5 uM by KINOMEscan assay relative to control"}, "[15]": {"biological_target": "Serine/threonine-protein kinase pim-1 (Homo sapiens, UniProt P11309)", "experiment": "Inhibition of human PIM1 (A15 to K313 residues) expressed in bacterial expression system assessed as residual activity at 5 uM by KINOMEscan assay relative to control"}, "[16]": {"biological_target": "Serine/threonine-protein kinase PLK4 (Homo sapiens) (UniProt O00444)", "experiment": "Inhibition of partial length human PLK4 (M1 to S273 residues) expressed in mammalian expression system assessed as residual activity at 5 uM by KINOMEscan assay relative to control"}, "[17]": {"biological_target": "Ribosomal protein S6 kinase alpha-3 (Homo sapiens, UniProt P51812)", "experiment": "Inhibition of human N-terminal RSK2 kinase domain 1 (M1 to D394 residues) expressed in mammalian expression system assessed as residual activity at 5 uM by KINOMEscan assay relative to control"}, "Activin receptor type-1B": {"biological_target": "Activin receptor type-1B (Homo sapiens, UniProt P36896)", "experiment": "Binding affinity to human ACVR1B (S187 to I505 residues) expressed in bacterial expression system by KINOMEscan assay"}, "[18]": {"biological_target": "Cyclin-dependent kinase 3 (Homo sapiens, UniProt Q00526)", "experiment": "Binding affinity to full length human CDK3 (M1 to H305 residues) expressed in bacterial expression system by KINOMEscan assay"}, "[19]": {"biological_target": "Epidermal growth factor receptor (Homo sapiens, UniProt P00533, L858R)", "experiment": "Binding affinity to partial length human EGFR (R669 to V1011 residues) L858R mutant expressed in bacterial expression system by KINOMEscan assay"}, "[20]": {"biological_target": "Receptor-type tyrosine-protein kinase FLT3 (Homo sapiens, UniProt P36888)", "experiment": "Binding affinity to human FLT3 (V592 to Y969 residues) expressed in bacterial expression system by KINOMEscan assay"}, "[21]": {"biological_target": "Dual specificity mitogen-activated protein kinase kinase 2 (Homo sapiens, UniProt P36507)", "experiment": "Binding affinity to full length human MEK2 (M1 to V400 residues) expressed in mammalian expression system by KINOMEscan assay"}, "[22]": {"biological_target": "Serine/threonine-protein kinase pim-3 (Homo sapiens, UniProt Q86V86)", "experiment": "Binding affinity to human PIM3 (G16 to A317 residues) expressed in bacterial expression system by KINOMEscan assay"}, "TGF-beta receptor type-1": {"biological_target": "TGF-beta receptor type-1 (Homo sapiens, UniProt P36897)", "experiment": "Binding affinity to human TGFBR1 (D179 to M503 residues) expressed in bacterial expression system by KINOMEscan assay"}, "[23]": {"biological_target": "Non-receptor tyrosine-protein kinase TYK2 (Homo sapiens, UniProt P29597)", "experiment": "Binding affinity to human TYK2 JH1 catalytic domain (V877 to C1187 residues) expressed in mammalian expression system by KINOMEscan assay"}}, "note": "Activity calls are given as the source filed them. No cut-off for these calls is given here.", "data": [{"smiles": "CC(C)CN(C(=O)c1cccnc1)c1c2ccccc2c(=O)n2c1[nH]c1ccccc12", "values": [{"measurement": "Activity", "setting": "SW-620", "value": "Dose-dependent effect"}, {"measurement": "Activity", "setting": "HT-29 [1]", "value": 49.8, "unit": "%"}, {"measurement": "inhibition", "setting": "HT-29 [2]", "value": "Active"}, {"measurement": "inhibition", "setting": "Homo sapiens", "value": "Active"}, {"measurement": "Activity", "setting": "[3]", "value": 65, "unit": "%"}, {"measurement": "Activity", "setting": "[4]", "value": 74, "unit": "%"}, {"measurement": "Activity", "setting": "[5]", "value": 100, "unit": "%"}, {"measurement": "Activity", "setting": "[6]", "value": 97, "unit": "%"}, {"measurement": "Activity", "setting": "[7]", "value": 98, "unit": "%"}, {"measurement": "Activity", "setting": "[8]", "value": 98, "unit": "%"}, {"measurement": "Activity", "setting": "[9]", "value": 100, "unit": "%"}, {"measurement": "Activity", "setting": "[10]", "value": 95, "unit": "%"}, {"measurement": "Activity", "setting": "[11]", "value": 63, "unit": "%"}, {"measurement": "Activity", "setting": "[12]", "value": 91, "unit": "%"}, {"measurement": "Activity", "setting": "[13]", "value": 82, "unit": "%"}, {"measurement": "Activity", "setting": "[14]", "value": 93, "unit": "%"}, {"measurement": "Activity", "setting": "[15]", "value": 83, "unit": "%"}, {"measurement": "Activity", "setting": "[16]", "value": 100, "unit": "%"}, {"measurement": "Activity", "setting": "[17]", "value": 91, "unit": "%"}, {"measurement": "Kd", "setting": "Activin receptor type-1B", "value": "≥ 5", "unit": "µM"}, {"measurement": "Kd", "setting": "[18]", "value": "≥ 5", "unit": "µM"}, {"measurement": "Kd", "setting": "[19]", "value": "≥ 5", "unit": "µM"}, {"measurement": "Kd", "setting": "[20]", "value": "≥ 5", "unit": "µM"}, {"measurement": "Kd", "setting": "[21]", "value": "≥ 5", "unit": "µM"}, {"measurement": "Kd", "setting": "[22]", "value": "≥ 5", "unit": "µM"}, {"measurement": "Kd", "setting": "TGF-beta receptor type-1", "value": "≥ 5", "unit": "µM"}, {"measurement": "Kd", "setting": "[23]", "value": "≥ 5", "unit": "µM"}]}]}
